# Measured values as given in ChEMBL document CHEMBL5712911, “A homogeneous bioluminescent immunoassay to probe cellular signaling pathway regulation” (Commun Biol, 2020).
# Active and inactive are the calls of the source. The calls are words filed in the database; no cut-off is given here.
# Tests used:
# [1] = test system: Primary mammary epithelial cell; experiment: Inhibition of IKK in human primary mammary epithelial cells assessed as reduction in IL-1beta-induced IkappaBalpha phosphorylation at serine 32 residue preincubated for 1 hr followed by IL-1beta-stimulation and measured after 10 mins by NanoBiT cell-based immunoassay; conditions: time 70.0 min
# HeLa [2] = experiment: Inhibition of IKK in human HeLa cells assessed as reduction in TNFalpha-induced IkappaBalpha phosphorylation at serine 32 residue preincubated for 1 hr followed by TNFalpha-stimulation and measured after 10 mins by NanoBiT cell-based immunoassay; conditions: time 70.0 min
# Ramos [3] = experiment: Inhibition of IKK in human Ramos cells assessed as reduction in TNFalpha-induced IkappaBalpha phosphorylation at serine 32 residue preincubated for 1 hr followed by TNFalpha-stimulation and measured after 10 mins by NanoBiT cell-based immunoassay; conditions: time 70.0 min
# HeLa [4] = experiment: Inhibition of IKK in human HeLa cells assessed as reduction in IL-1beta-induced IkappaBalpha phosphorylation at serine 32 residue preincubated for 1 hr followed by IL-1beta-stimulation and measured after 10 mins by NanoBiT cell-based immunoassay; conditions: time 70.0 min
# MCF7 [5] = experiment: Inhibition of IKK in human MCF7 cells assessed as reduction in IL-1beta-induced IkappaBalpha phosphorylation at serine 32 residue preincubated for 1 hr followed by IL-1beta-stimulation and measured after 10 mins by NanoBiT cell-based immunoassay; conditions: dose 10.0 µM, time 70.0 min
# Ramos [6] = experiment: Inhibition of IKK in human Ramos cells assessed as reduction in IL-1beta-induced IkappaBalpha phosphorylation at serine 32 residue preincubated for 1 hr followed by IL-1beta-stimulation and measured after 10 mins by NanoBiT cell-based immunoassay; conditions: time 70.0 min
# MCF7 [7] = experiment: Inhibition of IKK in human MCF7 cells assessed as reduction in TNFalpha-induced total IkappaBalpha expression at 10 uM preincubated for 1 hr followed by TNFalpha-stimulation and measured after 10 mins by NanoBiT cell-based immunoassay; conditions: time 70.0 min
# MCF7 [8] = experiment: Inhibition of IKK in human MCF7 cells assessed as effect on TNFalpha-induced p65 expression at 10 uM preincubated for 1 hr followed by TNFalpha-stimulation and measured after 10 mins by NanoBiT cell-based immunoassay; conditions: time 70.0 min
# MCF7 [9] = experiment: Inhibition of IKK in human MCF7 cells assessed as reduction in IL-1beta-induced p65 phosphorylation at serine 536 residue preincubated for 1 hr followed by IL-1beta-stimulation and measured after 10 mins by NanoBiT cell-based immunoassay; conditions: time 70.0 min
# MCF7 [10] = experiment: Inhibition of IKK in human MCF7 cells assessed as reduction in TNFalpha-induced IkappaBalpha degradation preincubated for 1 hr followed by TNFalpha-stimulation and measured after 30 mins by NanoBiT cell-based immunoassay; conditions: time 1.5 hrs
# How it was run: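 MCF-7 cells (50,000/well, seeded overnight) were preincubated 1 h with graded inhibitor concentrations, then stimulated with TNFα (50 ng per ml, 30 min). Digitonin lysis was followed by NanoBiT total IκBα immunoassay: a rabbit/mouse primary pair plus SmBiT/LgBiT-labelled secondaries for 90 min at 23 °C, then Nano-Glo substrate and luminescence read. IC50 was taken from the dose–response.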
# MCF7 [11] = experiment: Inhibition of IKK in human MCF7 cells assessed as reduction in TNFalpha-induced IkappaBalpha phosphorylation at serine 32 residue at 10 uM preincubated for 1 hr followed by TNFalpha-stimulation and measured after 10 mins by NanoBiT cell-based immunoassay; conditions: time 70.0 min
# [12] = test system: Primary mammary epithelial cell; experiment: Inhibition of IKK in human primary mammary epithelial cells assessed as reduction in TNFalpha-induced IkappaBalpha phosphorylation at serine 32 residue preincubated for 1 hr followed by TNFalpha-stimulation and measured after 10 mins by NanoBiT cell-based immunoassay; conditions: time 70.0 min
# MCF7 [13] = experiment: Inhibition of IKK in human MCF7 cells assessed as reduction in TNFalpha-induced p65 phosphorylation at serine 536 residue at 10 uM preincubated for 1 hr followed by TNFalpha-stimulation and measured after 10 mins by NanoBiT cell-based immunoassay; conditions: time 70.0 min
# MCF7 [14] = experiment: Inhibition of PI3K in human MCF7 cells assessed as reduction in insulin-induced AKT T308 phosphorylation preincubated for 1 hr followed by insulin stimulation and measured after 10 mins by NanoBiT cell-based immunoassay; conditions: time 70.0 min
# [15] = Effect on total AKT expression in human MCF7 cells at 20 uM measured after 1 hr by NanoBiT cell-based immunoassay; format: toxicity; conditions: mcf7, 1 h
# How it was run: (§1)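 MCF-7 cells, 50,000/well, were held overnight without serum. They were pretreated 1 h with 20 µM inhibitor, then given insulin (1 µM, 10 min). After 20 min digitonin lysis with protease/phosphatase inhibitors, AKT S473 phosphorylation (20) or total AKT (1) was read by NanoBiT immunoassay (antibody mix 90 min, 23 °C; Nano-Glo luminescence). Means ± S.E.M., n = 3 technical replicates.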
# MCF7 [16] = experiment: Inhibition of PI3K in human MCF7 cells assessed as reduction in IGF1-induced AKT S473 phosphorylation preincubated for 1 hr followed by IGF1 stimulation and measured after 10 mins by NanoBiT cell-based immunoassay; conditions: time 70.0 min
# MCF7 [17] = experiment: Inhibition of PI3K in human MCF7 cells assessed as reduction in insulin-induced AKT S473 phosphorylation preincubated for 1 hr followed by insulin stimulation and measured after 10 mins by NanoBiT cell-based immunoassay; conditions: time 70.0 min
# How it was run: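 For this dose–response, serum-starved MCF-7 cells (50,000/well, overnight without serum) were pretreated 1 h with a concentration series of inhibitor, then stimulated with insulin (1 µM, 10 min). p-AKT S473 was measured by NanoBiT immunoassay: digitonin lysis 20 min, primary pair plus NanoBiT secondaries 90 min at 23 °C, Nano-Glo luminescence. IC50 was derived from the titration.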
# MCF7 [18] = experiment: Inhibition of PI3K in human MCF7 cells assessed as reduction in insulin-induced AKT S473 phosphorylation at 20 uM preincubated for 1 hr followed by insulin stimulation and measured after 10 mins by NanoBiT cell-based immunoassay; conditions: time 70.0 min; how it was run: as §1
# [19] = biological target: T1, Retinoblastoma-associated protein (Homo sapiens) (UniProt P06400); experiment: Inhibition of RB protein in human MCF7 cells assessed as reduction in 17beta-estradiol-induced Rb phosphorylation at Ser780 residue by NanoBiT cell-based immunoassay
# T1 sequence (whole entry): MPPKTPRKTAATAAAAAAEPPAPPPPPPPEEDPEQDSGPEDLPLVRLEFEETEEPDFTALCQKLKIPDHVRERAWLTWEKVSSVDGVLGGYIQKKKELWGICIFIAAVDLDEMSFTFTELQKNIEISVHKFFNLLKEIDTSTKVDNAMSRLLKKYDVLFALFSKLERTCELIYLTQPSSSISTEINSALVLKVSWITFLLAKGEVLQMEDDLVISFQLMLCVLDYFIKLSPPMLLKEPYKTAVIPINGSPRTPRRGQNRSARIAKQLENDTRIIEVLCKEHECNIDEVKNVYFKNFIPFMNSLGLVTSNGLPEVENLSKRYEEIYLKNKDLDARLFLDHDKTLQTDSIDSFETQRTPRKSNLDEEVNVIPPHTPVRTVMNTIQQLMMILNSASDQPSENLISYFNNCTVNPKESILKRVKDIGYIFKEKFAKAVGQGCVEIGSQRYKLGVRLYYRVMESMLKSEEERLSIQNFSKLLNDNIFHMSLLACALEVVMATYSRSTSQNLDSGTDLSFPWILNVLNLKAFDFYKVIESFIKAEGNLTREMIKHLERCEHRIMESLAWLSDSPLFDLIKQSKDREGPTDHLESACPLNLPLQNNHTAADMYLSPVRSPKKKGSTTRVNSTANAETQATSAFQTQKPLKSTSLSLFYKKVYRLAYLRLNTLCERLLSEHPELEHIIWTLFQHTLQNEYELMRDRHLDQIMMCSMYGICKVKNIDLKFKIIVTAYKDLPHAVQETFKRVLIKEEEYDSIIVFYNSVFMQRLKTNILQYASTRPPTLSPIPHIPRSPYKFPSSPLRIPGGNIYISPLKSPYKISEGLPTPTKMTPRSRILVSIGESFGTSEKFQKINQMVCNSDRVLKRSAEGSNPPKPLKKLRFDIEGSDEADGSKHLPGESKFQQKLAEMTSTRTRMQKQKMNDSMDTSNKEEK
# [20] = biological target: T1, Retinoblastoma-associated protein (Homo sapiens); experiment: Inhibition of RB protein in human MCF7 cells assessed as reduction in 17beta-estradiol-induced Rb phosphorylation at Ser807/811 residue by NanoBiT cell-based immunoassay
# [21] = biological target: T1, Retinoblastoma-associated protein (Homo sapiens); experiment: Inhibition of RB protein in human MCF7 cells assessed as reduction in EGF-induced Rb phosphorylation at Ser780 residue by NanoBiT cell-based immunoassay
# [22] = biological target: T1, Retinoblastoma-associated protein (Homo sapiens); experiment: Inhibition of RB protein in human MCF7 cells assessed as reduction in EGF-induced Rb phosphorylation at Ser807/811 residue by NanoBiT cell-based immunoassay
# [23] = biological target: T2, Catenin beta-1 (Homo sapiens) (UniProt P35222); experiment: Induction of beta-catenin degradation in Wnt3a-stimulated HEK293 cells by NanoBiT cell-based immunoassay
# T2 sequence (whole entry): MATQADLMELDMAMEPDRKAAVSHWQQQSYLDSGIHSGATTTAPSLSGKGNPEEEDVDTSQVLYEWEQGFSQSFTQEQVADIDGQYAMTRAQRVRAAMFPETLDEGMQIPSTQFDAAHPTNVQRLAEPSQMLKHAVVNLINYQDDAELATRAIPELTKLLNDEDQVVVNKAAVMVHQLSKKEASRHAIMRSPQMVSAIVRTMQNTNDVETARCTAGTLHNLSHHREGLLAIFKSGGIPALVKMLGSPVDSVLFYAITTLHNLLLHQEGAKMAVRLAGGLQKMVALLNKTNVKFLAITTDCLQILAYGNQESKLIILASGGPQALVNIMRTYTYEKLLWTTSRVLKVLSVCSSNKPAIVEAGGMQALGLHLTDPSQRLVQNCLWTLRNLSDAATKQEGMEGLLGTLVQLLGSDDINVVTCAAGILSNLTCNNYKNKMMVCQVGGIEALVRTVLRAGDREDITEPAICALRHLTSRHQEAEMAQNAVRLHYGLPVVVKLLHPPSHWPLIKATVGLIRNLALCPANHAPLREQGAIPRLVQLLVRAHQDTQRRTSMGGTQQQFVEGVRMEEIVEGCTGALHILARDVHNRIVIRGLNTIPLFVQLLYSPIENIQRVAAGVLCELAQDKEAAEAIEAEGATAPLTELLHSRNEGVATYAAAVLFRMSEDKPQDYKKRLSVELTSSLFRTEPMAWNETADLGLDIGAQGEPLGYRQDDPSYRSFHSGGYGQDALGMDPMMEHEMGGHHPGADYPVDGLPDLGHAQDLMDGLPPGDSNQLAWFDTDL
# [24] = biological target: Eukaryotic translation initiation factor 4E-binding protein 1 (Homo sapiens) (UniProt Q13541); experiment: Inhibition of 4E-BP1 in HEK293 cells assessed as reduction in insulin-induced 4E-BP1 phosphorylation at Ser65 residue by NanoBiT cell-based immunoassay
# [25] = biological target: Small ribosomal subunit protein eS6 (Homo sapiens) (UniProt P62753); experiment: Inhibition of S6 ribosomal protein in HEK293 cells assessed as reduction in serum-induced S6 phosphorylation at Ser240/244 residue by NanoBiT cell-based immunoassay
# [26] = biological target: Eukaryotic translation initiation factor 4E-binding protein 1 (Homo sapiens) (UniProt Q13541); experiment: Inhibition of 4E-BP1 in human MCF7 cells assessed as reduction in insulin-induced 4E-BP1 phosphorylation at Ser65 residue by NanoBiT cell-based immunoassay
# [27] = biological target: Small ribosomal subunit protein eS6 (Homo sapiens) (UniProt P62753); experiment: Inhibition of S6 ribosomal protein in HEK293 cells assessed as reduction in insulin-induced S6 phosphorylation at Ser240/244 residue by NanoBiT cell-based immunoassay
# [28] = biological target: Small ribosomal subunit protein eS6 (Homo sapiens) (UniProt P62753); experiment: Inhibition of S6 ribosomal protein in HEK293 cells assessed as reduction in insulin-induced S6 phosphorylation at Ser235/236 residue by NanoBiT cell-based immunoassay
# [29] = biological target: Small ribosomal subunit protein eS6 (Homo sapiens) (UniProt P62753); experiment: Inhibition of S6 ribosomal protein in HEK293 cells assessed as reduction in serum-induced S6 phosphorylation at Ser235/236 residue by NanoBiT cell-based immunoassay
# [30] = Effect on total STAT3 expression in human A-431 cells at 1 uM measured after 1 hr by NanoBiT cell-based immunoassay; format: toxicity; conditions: a-431, 1 h
# How it was run: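 A431 cells, 50,000/well, were kept overnight in serum-free medium. […] Total STAT3 was measured by NanoBiT immunoassay after 20 min digitonin lysis (antibody mix 90 min, 23 °C; Nano-Glo luminescence). Means ± S.E.M., n = 3 technical replicates.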
# Eukaryotic translation initiation factor 4E-binding protein 1 (Homo sapiens), sequence (Q13541 whole entry): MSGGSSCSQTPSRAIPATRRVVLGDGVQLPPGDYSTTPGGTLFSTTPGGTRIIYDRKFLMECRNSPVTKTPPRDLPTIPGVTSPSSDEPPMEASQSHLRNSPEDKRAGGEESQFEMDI
smiles,measurement,setting,value
O=C(c1ccc(Nc2nccc(-c3cc4ccccc4s3)n2)cc1)N1CCC(N2CCCC2)CC1,inhibition,[1],Active
same,inhibition,HeLa [2],Active
same,inhibition,Ramos [3],Active
same,inhibition,HeLa [4],Active
same,inhibition,MCF7 [5],Active
same,inhibition,Ramos [6],Active
same,inhibition,MCF7 [7],Active
same,inhibition,MCF7 [8],inactive
same,inhibition,MCF7 [9],Active
same,inhibition,MCF7 [10],Dose-Dependent Effect
same,inhibition,MCF7 [11],Active
same,inhibition,[12],Active
same,inhibition,MCF7 [13],Active
O=c1cc(N2CCOCC2)oc2c(-c3ccccc3)cccc12 [LY-294002],inhibition,MCF7 [14],Active
same,Activity,[15],Non-Toxic
same,inhibition,MCF7 [16],Active
same,inhibition,MCF7 [17],Dose-Dependent Effect
same,inhibition,MCF7 [18],Active
CCN(CC)C(=O)c1ccc(Nc2nc(OCC3CCCCC3)c3nc[nH]c3n2)cc1,inhibition,[19],Active
same,inhibition,[20],Active
same,inhibition,[21],Active
same,inhibition,[22],Active
O=C1Nc2ccccc2C12OCC1(CO2)COC2(OC1)C(=O)Nc1ccccc12 (centres undefined),Activity,[23],Active
CO[C@H]1C[C@@H]2CC[C@@H](C)[C@@](O)(O2)C(=O)C(=O)N2CCCC[C@H]2C(=O)O[C@H]([C@H](C)C[C@@H]2CC[C@@H](O)[C@H](OC)C2)CC(=O)[C@H](C)/C=C(\C)[C@@H](O)[C@@H](OC)C(=O)[C@H](C)C[C@H](C)/C=C/C=C/C=C/1C,inhibition,[24],Active
same,inhibition,[25],Active
same,inhibition,[26],Active
same,inhibition,[27],Active
same,inhibition,[28],Active
same,inhibition,[29],Active
N#CC[C@H](C1CCCC1)n1cc(-c2ncnc3[nH]ccc23)cn1 [RUXOLITINIB],Activity,[30],Non-Toxic
CC(=O)c1c(C)c2cnc(Nc3ccc(N4CCNCC4)cn3)nc2n(C2CCCC2)c1=O,inhibition,[19],Active
same,inhibition,[20],Active
same,inhibition,[21],Active
same,inhibition,[22],Active
